# NR3A LBD binder = binders of NR3A ligand-binding domain, primary screen, biophysical, differential scanning fluorimetry, uHTS; Glutamate receptor ionotropic, NMDA 3A (GRIN3A) ligand-binding domain; NR3A LBD differential scanning fluorimetry, Tm shift; 0% = protein alone, 100% = glycine-bound protein; Tm shift relative to glycine control, % at 25 µM; 340,000 tested, 2.5% active;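 active means melting temperature shift of at least 10% of the positive control shift, at one fixed dose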
# SENP1 FRET inh = human SENP1 catalytic domain inhibitors, primary screen, biochemical, FRET, uHTS | 360,000 tested, 0.21% active | recombinant SENP1 catalytic domain, CyPet-SUMO1-YPet FRET cleavage | inhibition, % at 10 µM | Sentrin-specific protease 1 (Homo sapiens), Q9P0U3;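 active means inhibition at least 30% at 10 µM, raw YFP signal under a set limit, fluorescence ratio 0.5 to 1.5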;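 further: 0% = enzyme with DMSO and 100% = no enzyme wells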
# Target sequence (Q9P0U3 419-644 limits assumed): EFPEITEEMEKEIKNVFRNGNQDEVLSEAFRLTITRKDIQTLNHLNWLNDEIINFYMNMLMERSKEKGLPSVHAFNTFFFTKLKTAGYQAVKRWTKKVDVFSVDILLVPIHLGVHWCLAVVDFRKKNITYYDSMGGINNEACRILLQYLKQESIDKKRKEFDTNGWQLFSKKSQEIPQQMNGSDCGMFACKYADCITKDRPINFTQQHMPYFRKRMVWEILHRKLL
#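 System: Recombinant human SENP1 catalytic domain, His6-tagged | Incubation: Enzyme reaction for 50 min at room temperature, dark | Medium: Tris pH 8 with BME, BSA, NP40 and catalase | Also added: 25 nM SUMO1 FRET substrate | Compound: 10 µM single point, 0.5% DMSO | Measured by: FRET fluorescence in CFP and YFP emission channels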
# MPTP block = mitochondrial permeability transition pore inhibitors, primary screen, biochemical, isolated mouse mitochondria, absorbance; Ca2+ swelling absorbance, 30 min; inhibition, % at 10 µM; 360,000 tested, 1.4% active; AID 602449, 2012;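 active means inhibition of 50% or more, scaled per plate between neutral and stimulator controls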;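 further: 0% = DMSO wells given calcium and 100% = 1 mM EGTA wells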
# EBI2 antag = EBI2 receptor antagonists, beta-arrestin recruitment, primary screen, cell-based, luminescence, 7a,25-OHC stimulation, uHTS; G-protein coupled receptor 183 (Homo sapiens), P32249; inhibition, % at 5 µM; 7a,25-OHC stimulated; 360,000 tested, 0.81% active; in the data active means inhibition above about 38%;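 further: enzyme fragment complementation signal reports receptor beta-arrestin coupling in cells; 0% = agonist plus DMSO wells and 100% = wells without agonist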
# Target sequence (P32249 whole entry, looked up, the tested form may be a part): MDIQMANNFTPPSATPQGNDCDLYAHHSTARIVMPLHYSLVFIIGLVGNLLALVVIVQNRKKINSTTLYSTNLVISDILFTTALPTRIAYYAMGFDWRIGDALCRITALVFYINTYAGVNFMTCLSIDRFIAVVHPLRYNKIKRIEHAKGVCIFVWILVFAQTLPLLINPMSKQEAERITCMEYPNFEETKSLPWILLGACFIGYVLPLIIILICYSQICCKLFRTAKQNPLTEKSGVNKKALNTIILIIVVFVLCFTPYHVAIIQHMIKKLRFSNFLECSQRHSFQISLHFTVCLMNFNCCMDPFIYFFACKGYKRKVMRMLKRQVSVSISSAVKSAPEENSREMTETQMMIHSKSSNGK
# MPTP counter = fluorescence retest of MPTP screen hits in isolated mitochondria, single concentration. shares compounds with MPTP block. membrane potential, Rhodamine 123 fluorescence. inhibition, % at 10 µM. 5,000 tested, 78% active. AID 624504, 2012; in the data active means inhibition above about 22%;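 further: 0% = DMSO vehicle and 100% = positive control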
# MPTP abs DR = mitochondrial permeability transition pore inhibitors, dose response, biochemical, absorbance, uHTS hits | shares compounds with MPTP block | isolated mitochondria swelling | IC50, µM | 780 tested, 58% active | AID 651561, 2012; in the data active means IC50 below about 20 µM
# MPTP counter DR = fluorescent counter-screen in isolated mitochondria, dose response, counter-screen for MPTP inhibitor project, biochemical, fluorescence, uHTS hits; shares compounds with MPTP block; isolated mitochondria counterscreen, fluorescence read-out; IC50, µM; 780 tested, 49% active; AID 651564, 2012; in the data active means IC50 below about 80 µM
# An asterisk follows results filed as active; nt = no result given. In the library only some 4.4% were active in any assay of this set; here they are far more common.
SMILES,NR3A LBD binder,SENP1 FRET inh,MPTP block,EBI2 antag,MPTP counter,others
Nc1nnnn1/N=C/c1ccccc1OCc1ccccc1,-1,1,2,8,nt,
Cc1cc(C)c(NC(=O)/C(C#N)=C/c2ccc(OCc3ccc(F)cc3)cc2)c(C)c1,-2,-4,85*,27,22*,
CCN1/C(=C/c2ccc3cc(C)cc(C)c3[n+]2CC)Sc2cc(C)ccc21,-3,74,87*,0,97*,
O=[N+]([O-])c1ccc(O)c(C2CCCCC2)c1,3,3,88*,-2,102*,
COc1ccc(S(=O)(=O)Nc2ccccc2C(N)=O)cc1OC,1,0,-1,-16,nt,
O=C(NCCc1c[nH]c2ccccc12)C(F)(F)F,-19,-1,-5,-3,nt,
CCOc1ccc(NS(=O)(=O)c2cc(NC(=O)c3cccc(C)c3)ccc2Cl)cc1,9,-1,89*,10,41*,
CC(C)c1ccc(C2CC(=O)c3cnc(N4CCc5ccccc5C4)nc3C2)cc1 (stereo not drawn),2,-1,1,-7,nt,
Cc1cccc2cc(C3CC(c4cccs4)=NN3S(C)(=O)=O)c(Cl)nc12 (stereo not drawn),3,3,0,2,nt,
O=S(=O)(NCC(Nc1ccc(Cl)cc1)c1ccccc1)c1ccc(Cl)cc1 (stereo not drawn),28*,1,87*,-14,85*,
CCO[C@H]1OC(C(=O)N2CCN(Cc3ccc4c(c3)OCO4)CC2)=C[C@@H](c2ccc3c(c2)OCO3)[C@@H]1CCCO,0,2,1,16,nt,
Cc1cccc(NC(=O)Nc2ccc([N+](=O)[O-])cc2)n1,-1,3,69*,21,54*,
Cc1cccc(Oc2cc(NC(=O)c3ccccc3)cc([N+](=O)[O-])c2)c1,5,4,68*,17,81*,
FC(F)(F)C1=Nc2cccc3cccc(c23)N1,9,11,103*,-5,71*,
Cc1ccc(Cl)cc1NC(=S)NCCCSC1CCCCC1,1,0,99*,6,91*,
COc1ccc(CCNC(=O)c2cnc3ccccc3n2)cc1,4,2,0,-3,nt,
CCCC(=O)Nc1cc2c(cc1C(=O)c1ccccc1)OCCO2,2,1,-4,-5,nt,
C/C(=N\Nc1ccc([N+](=O)[O-])cc1[N+](=O)[O-])c1ccc(-n2nncc2C(C)(C)C)cc1,-5,3,4,4,nt,
COc1ccc(-c2cc(=O)oc3cc(OC(=O)C4CCCCC4)c(Cl)cc23)cc1,-8,-23,7,-3,nt,
O=C(Nc1ccc(-c2ccc3nncn3n2)cc1)C1CCCC1,-4,-1,1,-1,nt,
c1ccc(COc2ncnc3c2ncn3CCCN2CCN(c3ncccn3)CC2)cc1,nt,0,0,-5,nt,
CC(=O)Nc1ccc(S(=O)(=O)Nc2ccc3c(c2)OCCO3)cc1Cl,1,1,79*,8,58*,
Cc1ccc(S(=O)(=O)N2CCCCC2)cc1C(=O)Nc1ccccn1,-1,0,-1,-9,nt,
CCOc1ccccc1N1CCN(C(=O)c2cc(C)oc2C)CC1,-2,-7,-2,7,nt,
O=C(Nc1ccc(S(=O)(=O)Nc2ncccn2)cc1)c1ccccc1NS(=O)(=O)c1ccc(F)cc1,-1,1,0,-5,nt,
SMILES,NR3A LBD binder,SENP1 FRET inh,MPTP block,EBI2 antag,MPTP counter,others
COc1ccc(-c2noc(CCCCC(=O)N3CCN(c4cc(C)ccc4C)CC3)n2)cc1,-1,-1,97*,9,104*,
COc1ccc(OC)c2sc(N(CCN(C)C)C(=O)c3ccc4ccccc4c3)nc12,3,3,-1,-7,nt,
O=C(Nc1ccc(S(=O)(=O)N2CCOCC2)cc1)c1ccccc1,7,0,0,-6,nt,
CC1(C)CC(=O)C2=C(C1)N=C1c3ccccc3C(=O)C1C2c1ccc(Cl)cc1 (stereo not drawn),-6,-2,98*,15,4,
C/C(=N\NC(=O)C(=O)Nc1ccc(C)c(Cl)c1)c1ccncc1,2,3,55*,-5,8,MPTP abs DR=1.5*;MPTP counter DR=<2.5*
CN(C)c1ccc(N=Nc2nc3ccccc3n2C)cc1,-2,5,66*,28,-32,
CCOC(=O)CCc1cccc2c1CCC2=O,1,1,1,-2,nt,
CCCC(C)NC(=O)CN1C(=O)c2cccc3cccc1c23 (stereo not drawn),-1,-19,0,-9,nt,
CCOC(=O)c1ccc(Nc2ncnc3nc[nH]c23)cc1,-23,1,1,13,nt,
CN(C)c1ccc(N=C/C=C2/N(C)c3ccccc3C2(C)C)cc1,-6,11,82*,11,52*,
Cc1sc2ncnc(N3CCC(C(=O)Oc4cccc(Cl)c4Cl)CC3)c2c1C,-3,1,1,-3,nt,
O=C(NCc1csc(-c2cccs2)n1)Nc1cccc(Cl)c1,9,0,76*,1,82*,
Cc1cc(C)nc(Oc2ccc(Br)cc2Br)n1,-2,-11,0,1,nt,
S=C(NCCSCc1ccc(Cl)cc1)Nc1ccccc1,12*,3,68*,4,97*,
COc1ccc(Cn2c(=O)oc3ccc(C)cc32)cc1OC,-2,-1,72*,-10,35*,
O=C(/C=C/c1ccc(Cl)c([N+](=O)[O-])c1)Nc1cccnc1,-3,0,-2,-22,nt,
COc1ccc(-c2csc(NC(=O)CSc3n[nH]c(N)n3)n2)cc1,-1,-1,-2,1,nt,
Cc1cc(C)cc(-n2ncc3c2CCCC3NC(=O)c2cc(C)n(C)n2)c1 (stereo not drawn),-2,2,1,2,nt,
COc1ccccc1CCNC(=O)C(=O)NCC1OCCCN1S(=O)(=O)c1ccc(F)cc1C (stereo not drawn),0,-3,-2,3,nt,
COc1cc(NC(=S)Nc2ccc(OC(F)F)cc2)cc(OC)c1,-26,2,80*,30,76*,
CN(C)c1ccc(NC(=O)Nc2csc3ccccc23)cc1,18*,-2,52*,0,54*,
O=C(O)c1cc(N/N=C/c2cccc3ccccc23)ccc1Cl,-5,-63,0,2,nt,

# Screens as filed in PubChem BioAssay.
